Experimental data published in PMC6323139 (Bioorganic & medicinal chemistry, 2017).
“Also recorded” adds a separate entry of the source.

Key:
Type in all cases: biochemical
MIF [1] = molecular target: T1, MIF (Homo sapiens, UniProt P14174); experiment: Enzyme kinetic evaluation at increasing 4-HPP concentrations; details: concluded from Vmax app. and Khalf app.
T1 sequence (P14174 2-115 limits assumed): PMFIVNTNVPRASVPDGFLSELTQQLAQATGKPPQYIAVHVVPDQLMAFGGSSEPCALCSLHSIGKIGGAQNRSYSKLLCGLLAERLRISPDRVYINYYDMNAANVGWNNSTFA
Procedure, shortened: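 Initial velocities were taken from the linear slope of absorbance at 306 nm. Conditions were His-tagged recombinant MIF at 340 nM in boric acid pH 6.2, with 4-HPP at 0–2.56 mM (1.25× dilutions) and test compound at 0, 6.25 or 12.5 µM in 5% DMSO. Velocity versus substrate was fitted to an allosteric sigmoidal model, giving Vmax app., Hill slope and Kprime app. Khalf app. was calculated from Kprime and the Hill slope.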

MIF [2] = molecular target: T1, MIF; experiment: Preincubation assay; details: for Reversibility of inhibition: concluded from preincubation and dilution experiments; for Change in IC50 between preincubation times: preincubated with MIF (340 nM) for 2 or 40 min, inhibitor 125–0 μM
Procedure, shortened: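 His-tagged MIF (340 nM final, in boric acid pH 6.2) was preincubated 2 or 40 min with test compound (125–0 µM, 1.6-fold series, 5% DMSO). 0.5 mM 4-HPP (equilibrated overnight in ammonium acetate pH 6.0) was added, A306 followed, and IC50 curves made. For dilution, 34 µM MIF plus 125 µM compound was diluted 100-fold into 4-HPP/boric acid, with a DMSO-only control and absorbance tracked.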

MIF [3] = molecular target: T1, MIF; experiment: Dilution experiment; details: MIF 34 μM with 125 μM inhibitor, diluted 100x in substrate solution
Procedure, shortened: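 Recombinant His-tagged MIF, purified on His-Trap resin, was premixed at 34 µM with 125 µM test compound in 5% DMSO. The mix was diluted 100-fold into boric acid containing 0.5 mM 4-HPP. The 4-HPP stock was made in 50 mM ammonium acetate pH 6.0 and equilibrated overnight at room temperature. Enol-borate absorbance at 306 nm was plotted against time. The control used 5% DMSO without inhibitor.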

Reversibility of inhibition (MIF [2])	Compound	Mechanism of inhibition (competition with substrate 4-HPP) (MIF [1])	Change in IC50 between preincubation times (MIF [2])	MIF enzyme activity after dilution of the enzyme-inhibitor mixture (MIF [3])
reversible inhibitors	CCCCCCCCCCCCN1C(=O)CC2C(=C(N)Oc3ccccc32)C1=O (stereo not drawn) [Compound 10]	no direct competition between the substrate 4-HPP and the inhibitor; also recorded: does not bind in direct competition with the substrate 4-HPP	No difference in IC50; also recorded: No significant change in IC50 value	activity of MIF could be recovered after dilution; also recorded: Diluting the inhibitor recovered the enzyme activity
reversible inhibitors	Cc1ccc2c(c1)OC(N)=C1C(=O)N(CCc3c[nH]c4ccccc34)C(=O)CC12 (stereo not drawn) [Compound 17]		No difference in IC50	
